# High-throughput results (PubChem BioAssay)
# NPY Y1 blocker = NPY-Y1 receptor antagonists, primary screen, cell-based | Neuropeptide Y receptor type 1 (Homo sapiens), P25929 | HEK293-CNG Y1 cells, membrane potential fluorescence; NPY at EC95, then isoproterenol | inhibition, % at 3.6 µM | 200,000 compounds, 1% hits | AID 1040, 2008;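 active = inhibition above the campaign mean inhibition of all tested compounds plus 3 SD, cut at about 20% in these data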;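 also: 0% = DMSO wells given NPY plus isoproterenol and 100% = isoproterenol alone without NPY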
#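 System: HEK293 cells with Y1 receptor plus CNG channel / Probe or stimulus: NPY 25 nM then isoproterenol 1 µM plus Ro 20-1724 25 µM / Compound: one concentration, 3.6 µM, in 0.4% DMSO / Schedule: compound incubation 1 h at room temperature, readout 45 min post-stimulation / Measured by: membrane potential fluorescence / Read-out: % inhibition of NPY effect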
# NPY Y2 blocker = NPY-Y2 receptor antagonists, primary screen, cell-based; Neuropeptide Y receptor type 2 (Homo sapiens), P49146; NPY-Y2 expressing cells, antagonist mode; inhibition, % at 2.7 µM; 140,000 compounds, 0.99% hits; in the data active = inhibition above about 17%;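 also: 0% = vehicle with agonist challenge and 100% = reference antagonist with challenge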
# NPY1 pot ag = NPY-Y1 receptor potentiators or agonists, primary screen, cell-based; activation, % at 3.6 µM; 220,000 compounds, 0.37% hits; AID 1304, 2008; NPY-Y1 expressing cells, potentiator/agonist activation; in the data active = activation above about 33%, passing the limit was not always enough;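 also: cells stimulated with NPY at EC10 then isoproterenol at EC100; 0% = low agonist plus stimulus and 100% = saturating agonist plus stimulus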
# EP2 mod = EP2 receptor modulators, cAMP readout, primary screen, cell-based, HTRF cAMP, PGE2 stimulation. induction, % at 25 µM. 260,000 compounds, 0.83% hits. Prostaglandin E2 receptor EP2 subtype (Homo sapiens), P43116. AID 940, 2007. EP2-expressing cells, cAMP HTRF FRET, PGE2 co-stimulation;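 active = compounds whose cAMP rise, as percent of the full-agonist control response, exceeds 60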;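 also: rat C6 glioma line stably carrying human EP2 under a CMV promoter; the protocol text gives 20 µM as final concentration; 100% = response of wells given 1 µM PGE2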
# Target sequence (P43116 whole entry, looked up): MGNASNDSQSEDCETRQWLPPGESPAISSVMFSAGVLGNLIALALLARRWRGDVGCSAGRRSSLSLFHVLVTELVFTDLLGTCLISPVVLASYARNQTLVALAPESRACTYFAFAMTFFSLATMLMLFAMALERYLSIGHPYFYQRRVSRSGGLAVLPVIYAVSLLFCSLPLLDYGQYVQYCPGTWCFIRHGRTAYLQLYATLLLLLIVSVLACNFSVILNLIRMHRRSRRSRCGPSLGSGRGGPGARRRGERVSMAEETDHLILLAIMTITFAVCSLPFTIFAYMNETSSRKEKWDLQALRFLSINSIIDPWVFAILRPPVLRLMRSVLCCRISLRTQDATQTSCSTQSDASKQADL
# NPY-Y2 PAM-ag = NPY-Y2 potentiators or agonists, primary screen, cell-based. Neuropeptide Y receptor type 2 (Homo sapiens), P49146. AID 1359, 2008. cells expressing NPY-Y2, potentiator/agonist read-out. activation, % at 3.6 µM. 220,000 compounds, 0.45% hits; in the data active = activation above about 27%;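 also: cells stimulated with NPY near EC25 plus isoproterenol at EC100; 0% = vehicle plus submaximal agonist and 100% = vehicle plus saturating agonist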
# PGE2 EP2 inh = human EP2 receptor antagonists, primary screen, TR-FRET cAMP, C6 glioma cells. Prostaglandin E2 receptor EP2 subtype (Homo sapiens), P43116. inhibition, % at 25 µM. C6 glioma cells expressing human EP2; cells stimulated with saturating PGE2. 260,000 compounds, 0.52% hits;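 active = percent inhibition above 40 after rounding to a whole number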;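 also: rat C6 glioma host cells with rolipram phosphodiesterase inhibitor present; the protocol text gives 20 µM as final concentration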
# EP2 confirm = cAMP induction in EP2, EP4, beta2-AR and parental cells, confirmation, counter-screen for EP2 modulator project, cell-based, five parallel assays, C6 glioma, HEK293; calls only at 20 µM (by protocol); 1,300 compounds, 47% hits; cAMP HTRF induction; plus low (about EC15) PGE2 agonist; shares compounds with EP2 mod;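 active = cAMP induction above 50% in the main assay while under 30% in all four parallel counter assays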;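 also: rat C6 glioma cells stably expressing human EP2 receptor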
# An asterisk follows results filed as active; i = inactive; nt = no result shown; + = active, no number; ! = not confirmed by another sample. An excerpt weighted towards active compounds, which were near 2.8% of everything screened.
SMILES,NPY Y1 blocker,NPY Y2 blocker,NPY1 pot ag,EP2 mod,NPY-Y2 PAM-ag,PGE2 EP2 inh,EP2 confirm
Nc1nonc1C(=O)NCCNCc1cc(Br)ccc1OCc1ccc(F)cc1,14,15,-39,-10,-7,2,nt
Cc1cc2ccccn2c1C(=O)c1ccc(Cl)cc1,2,-2,20,65*,3,6,i
Cc1ccccc1Nc1cccc2nonc12,2,4,-14,67*,3,7,+
Cc1ccc(C)c(N=C2CCCN2Cc2ccccc2)c1C#N,7,9,-9,78*,-5,2,+
Cc1ccc(-n2nc3c(c2NC(=O)c2ccc(Br)o2)CSC3)c(C)c1,5,3,-12,52,1,5,i
COC(=O)CSc1nc2cc(C)cc(C)c2cc1C,nt,nt,nt,31,nt,8,nt
COC(=O)c1c(C)nc2ccccc2c1-c1ccccc1,-2,5,15,89*,5,6,i
COC(=O)c1ccc(OC)c(CSc2nnc(-c3ccc(C(C)(C)C)cc3)o2)c1,5,0,-15,36,1,3,nt
Clc1ccc(Cn2c(/C=C/c3ccco3)nc3ccccc32)cc1,2,5,-3,69*,2,9,+
CCOC(=O)c1c(-c2cccs2)csc1NC(=O)COC(=O)c1c(C)noc1C,8,11,-55,69*,-18,2,+
CN(C(=O)COC(=O)CNC(=O)c1ccccc1Cl)c1ccccc1,-4,nt,-19,35,-15,4,nt
CCOC(=O)c1[nH]c2ccc(OC)cc2c1NS(=O)(=O)c1ccc(Cl)s1,9,4,-66,96*,-19,4,+
N#CCSc1nc2ccccc2c(=O)n1C1CCCCC1,21*,nt,1,71*,-3,12,+
N=c1c(C(=O)NCc2ccc(F)cc2)cc2c(=O)n3ccccc3nc2n1Cc1ccco1,3,16,8,-20,6,nt,nt
COc1ccc(CCNC(=O)COc2ccc3c(C)cc(=O)oc3c2)cc1OC,nt,nt,nt,-54,nt,11,nt
O=c1[nH]c(NCCO)nc2c1C1(CCCCC1)Cc1ccccc1-2,-4,2,2,45,27,18,nt
O=C(O)c1nc2nc(Cl)c(Cl)nc2[nH]1,nt,nt,-2,63*!,6,4,i
COc1ccc(OCC(O)Cn2c(=N)n(CCN3CCOCC3)c3ccccc32)cc1 (centres undefined),9,2,-3,-63,-4,11,nt
CC1Cc2ccccc2N1C(=O)CSc1nnc(Cc2ccccc2)n1CCc1ccccc1 (centres undefined),4,7,0,66*,-9,nt,i
C=CCC(=O)OCCCCCCOc1ccc(C(=O)O)cc1,-1,0,-27,67*,-12,7,i
c1ccc(-c2noc(CN3CCN(c4ccccc4)CC3)n2)cc1,7,6,-18,-17,-3,9,nt
O=C(/C(=C/O)N=Nc1ccccc1)c1ccc(Cl)cc1,-3,nt,3,73*,0,1,+
Fc1ccc(-n2cc(-c3ccccc3)c3c(NN4CCOCC4)ncnc32)cc1,2,4,11,-8,-1,6,nt
O=C(CSc1nnc(Cc2cccs2)n1Cc1ccco1)Nc1ccc(Br)cc1,3,9,10,22,-10,7,nt
Cc1cc(O)ccc1C1(c2ccc(O)cc2C)OC(=O)c2ccccc21,1,5,-4,67*,8,11,i
OC(CN1CCN(c2ccccn2)CC1)c1ccc(F)cc1 (centres undefined),nt,nt,nt,-31,nt,8,nt
CSc1nc(-c2ccco2)nn1S(=O)(=O)c1ccc(C)cc1,8,1,-20,33,3,4,nt
Cc1ccc(C(=O)Nc2ccccc2C(=O)NCc2ccccc2)cc1,2,8,0,67*,-10,2,i
Cc1cccc(NC(=O)NNC(=O)c2cc(-c3ccccc3Cl)nc3ccccc23)c1,0,7,-9,-6,-7,19,nt
